# Results from PubChem BioAssay AID1665 (Sanford-Burnham Center for Chemical Genomics, 2009).
# Calls of active or inactive are those of the source.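 How the source made its calls: active means nuclear translocation activity above 50% at 5 µM, with a well cell count of 50 or more; inconclusive means wells under 50 cells across six images, flagged as toxic; inactive means the rest.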
# Test system: HeLa beta-catenin nuclear translocation, immunofluorescence imaging
# Assay: beta-catenin nuclear localization change in HeLa – imaging, HeLa cells, immunofluorescence, high-content, primary screen (AID 1665)
# Procedure, shortened: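 Test system: human HeLa cell line; Doses: 5 µM primary, 0.02–20 µM confirmation; Incubation: 24 h compound exposure, 37°C; Detection: beta-catenin immunofluorescence imaging with DAPI; Read-out: beta-catenin nuclear/cytoplasmic ratio, % activation.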
row,Structure (SMILES),"EC50, beta-catenin nuclear translocation induction (lower = more potent)"
1,CCOC(=O)/C(=C/C=C1\Sc2cc(OCC)c(OCC)cc2N1CC)C(C)=O,> 20 µM (inactive)
2,CCN1/C(=C/c2ccc3cc(C)ccc3[n+]2C)Sc2ccc3sccc3c21,> 20 µM (inactive)
3,Cc1cc(NCCOCCO)n2ncc(-c3ccc(Cl)cc3)c2n1,8.01 µM
4,O=C1NC(=O)C(=C/C=C/c2coc3ccc(Br)cc3c2=O)C(=O)N1,> 20 µM (inactive)
5,COc1ccc2nc3c(cc2c1)c(NC(=O)c1cccs1)nn3CC(C)C,> 20 µM (inactive)
6,Cn1c(-c2ccccc2)cc2c3no[n+]([O-])c3ccc21,> 20 µM (inactive)
7,COc1ccc(/C=C(/NC(=O)c2cccc([N+](=O)[O-])c2)C(=O)O)cc1OC,> 20 µM (inactive)
8,C=CC[C@H]1CC(Cc2ccccc2)=C[C@H](CC=C)N1,0.77 µM
9,CCN(CC)c1ccc(/C=C/c2cc(-c3ccccc3)c3ccccc3n2)cc1,2.56 µM
10,Cc1ccc(NC(=O)Nc2ccnc(-c3cccnc3)n2)cc1,> 20 µM (inactive)
11,CCN1/C(=C/C=C/c2oc3ccc4ccccc4c3[n+]2CC)Oc2ccc3ccccc3c21,5.18 µM
12,CCC(/C=C1\Sc2ccc(OC)cc2N1CCO)=C\c1sc2ccc(OC)cc2[n+]1CCO,> 20 µM (inactive)
13,O=c1ccc2[n+]([O-])c3ccc(O)cc3oc-2c1,7.27 µM
14,CCN1/C(=C/C=C/C=C/c2sc3ccccc3[n+]2CC)Sc2ccccc21,3.73 µM
15,C=CCC1C=C(Cc2ccccc2)CC(CC=C)N1 (stereo not given),> 20 µM (inactive)
16,Cn1c2ccccc2c(=O)c2c(=O)n(Cc3ccco3)c(COc3ccccc3)nc21,> 16 µM (inactive)
17,CC1=CC(C)C(COC(N)=O)(COC(N)=O)C(C)C1 (stereo not given),4.49 µM
18,COC(=O)c1[nH]c2ccc(Br)cc2c1NC(=O)CN1CCN(C2CCCCC2)CC1,3.85 µM
19,CCN1C(c2ccccc2)=C(c2ccccc2)S/C1=C/C=C1\SC(=S)N(C)C1=O,0.56 µM
20,CN1C(=O)/C(=C/c2ccc(N3CCCCCC3)o2)C(=O)NC1=S,2.9 µM
21,Oc1c(/C=C/C=C/C=Nc2ccccc2)sc(=S)n1Cc1ccccc1,> 20 µM (inactive)
22,O=C(CSc1ncnc2nc[nH]c12)NCCc1ccccc1,1.75 µM
23,Cn1c(O)c(/C=C/C=Nc2ccccc2)c(=O)n(C)c1=S,> 20 µM (inactive)
24,CN1\C(=C/C=C/C=C/C=[N+](C)C)C(C)(C)c2ccccc21,9.2 µM
25,CCN1C(=O)/C(=C/C=C2/Sc3ccccc3N2CCO)SC1=S,> 20 µM (inactive)
26,CCCCn1c(O)c(/C=C/C=C/C=Nc2ccccc2)sc1=S,8.79 µM
27,CCC(/C=C1\Sc2ccc(OC)cc2N1CC)=C\c1sc2ccc(OC)cc2[n+]1CCCS(=O)(=O)[O-],4.19 µM
28,CC[n+]1c(/C=C/C=C/N(C(C)=O)c2ccccc2)sc2ccccc21,8.42 µM
29,CCOC(=O)N1CCN(C(=O)c2cc(-c3ccc(OCC)cc3)nc3ccccc23)CC1,2.06 µM
30,Cc1ccc2nc(/C(C#N)=C\c3ccc([N+](=O)[O-])o3)[nH]c2c1,9.06 µM
